Measured values pooled from the literature.
Compare with care: the assays were run in different laboratories.
HTR2B: 5-hydroxytryptamine receptor 2B (HTR2B, Homo sapiens, UniProt P41595)
mraY: mraY (Staphylococcus aureus, UniProt Q2FZ93)

For `COc1cc2c3c(c1OC)-c1c(OC)ccc(NC(C)=O)c1CC3N(C)CC2` (stereo not drawn), the inhibition was 20% (HTR2B; ligand displacement; radioligand; 10 µM).
For `CCCCCCC#Cc1cncc(-c2nnc(SC[C@H]3O[C@@H](n4ccc(=O)[nH]c4=O)[C@H](O)[C@@H]3O)n2C)c1`, the inhibition was 0% (mraY; cell-free assay; inhibitor; 250 µM).
`CCN1/C(=C/C(C)=O)Sc2ccc(F)cc21` has an inhibition of 1.43% (Gastrin/cholecystokinin type B receptor (CCKBR, Homo sapiens, UniProt P32239); ligand displacement; radioligand; 10 µM).
For `Cc1cc(F)cc2c(CCC(=O)N[C@@H]3C(=O)NC[C@H]3O)c(-c3ccc(F)cc3)[nH]c12`, the inhibition was 25% (Substance-P receptor (TACR1, Homo sapiens, UniProt P25103); cell-free assay; 10 µM).
With `COc1cc2c3c(c1OC)-c1c(OC)ccc(N4CCOCC4)c1CC3N(C)CC2` (stereo not drawn) the inhibition was 80% (HTR2B; ligand displacement; radioligand; 10 µM).
With `CCCCCCC#Cc1cncc(-c2nnc(SC[C@H]3O[C@@H](n4ccc(=O)[nH]c4=O)[C@H](O)[C@@H]3O)n2CCCN)c1` the inhibition was 44% (mraY; cell-free assay; inhibitor; 250 µM).
`NC/C(=C\F)COc1cccc(Cn2c(=S)[nH]c(=O)c3[nH]cnc32)c1` gave an inhibition of < 50% (B2 bradykinin receptor (BDKRB2, Homo sapiens, UniProt P30411); ligand displacement; radioligand; 10 µM).
`COc1cc2c3c(c1OC)-c1c(OC)ccc(-c4ccc(C#N)cc4)c1CC3N(C)CC2` (stereo not drawn) gave an inhibition of 24% (5-hydroxytryptamine receptor 2C (HTR2C, Homo sapiens, UniProt P28335); ligand displacement; radioligand; 10 µM).
With `CCCCCCC#Cc1cncc(-c2nnc(SCc3cc(=O)[nH]c4ccccc34)n2C)c1` the inhibition was 30% (mraY; cell-free assay; inhibitor; 250 µM).
`C#Cc1cc(-c2cc(Nc3nc(N[C@@H](C)c4ccc(F)cn4)ncc3Cl)n[nH]2)ccc1C=O` has an inhibition of 82.4% (Serine/threonine-protein kinase SIK1 (SIK1, Homo sapiens, UniProt P57059); enzyme activity; inhibitor; 0.2 µM).
`CCCCCCC#Cc1cncc(-c2nnc(SCCCn3ccc(=O)[nH]c3=O)n2C)c1` has an inhibition of 7% (mraY; enzyme activity; inhibitor; 100 µM).
For `CC[N+]1(C)CCc2cc(OC)c(OC)c3c2C1Cc1cccc(OC)c1-3` (stereo not drawn), the inhibition was 26% (HTR2B; ligand displacement; radioligand; 10 µM).
